Measured values published in ChEMBL document CHEMBL2412959, “Investigations on synthesis and structure elucidation of novel [1,2,4]triazolo[1,2-a]pyridazine-1-thiones and their inhibitory activity against inducible nitric oxide synthase” (Bioorg Med Chem, 2013).
pIC50: −log10 of the molar value. Activity calls are given as the source filed them. The rule behind the calls is not given here.

Assays:
[1] = Cytotoxicity against rat RINm5F cells at 39 to 78 uM by MTT assay; assay type: cell-based
Outline: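 RIN5F rat insulinoma cells, 1×10^5 per well, cytokine-induced and compound-treated as for the NO assay. After supernatant removal, medium was replaced with fresh medium containing MTT (2.5 mg/mL in PBS) for 4 h at 37 °C. Formazan was dissolved in DMSO. Viability is expressed as percent of cytokine-stimulated cells without compound.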

[2] = biological target: Nitric oxide synthase, inducible (Rattus norvegicus, UniProt Q06518); test: (§1) Inhibition of iNOS-mediated NO production in IL-1beta/IFNgamma-stimulated rat […] cells by Griess reaction
Sequence of Nitric oxide synthase, inducible (Q06518 whole entry): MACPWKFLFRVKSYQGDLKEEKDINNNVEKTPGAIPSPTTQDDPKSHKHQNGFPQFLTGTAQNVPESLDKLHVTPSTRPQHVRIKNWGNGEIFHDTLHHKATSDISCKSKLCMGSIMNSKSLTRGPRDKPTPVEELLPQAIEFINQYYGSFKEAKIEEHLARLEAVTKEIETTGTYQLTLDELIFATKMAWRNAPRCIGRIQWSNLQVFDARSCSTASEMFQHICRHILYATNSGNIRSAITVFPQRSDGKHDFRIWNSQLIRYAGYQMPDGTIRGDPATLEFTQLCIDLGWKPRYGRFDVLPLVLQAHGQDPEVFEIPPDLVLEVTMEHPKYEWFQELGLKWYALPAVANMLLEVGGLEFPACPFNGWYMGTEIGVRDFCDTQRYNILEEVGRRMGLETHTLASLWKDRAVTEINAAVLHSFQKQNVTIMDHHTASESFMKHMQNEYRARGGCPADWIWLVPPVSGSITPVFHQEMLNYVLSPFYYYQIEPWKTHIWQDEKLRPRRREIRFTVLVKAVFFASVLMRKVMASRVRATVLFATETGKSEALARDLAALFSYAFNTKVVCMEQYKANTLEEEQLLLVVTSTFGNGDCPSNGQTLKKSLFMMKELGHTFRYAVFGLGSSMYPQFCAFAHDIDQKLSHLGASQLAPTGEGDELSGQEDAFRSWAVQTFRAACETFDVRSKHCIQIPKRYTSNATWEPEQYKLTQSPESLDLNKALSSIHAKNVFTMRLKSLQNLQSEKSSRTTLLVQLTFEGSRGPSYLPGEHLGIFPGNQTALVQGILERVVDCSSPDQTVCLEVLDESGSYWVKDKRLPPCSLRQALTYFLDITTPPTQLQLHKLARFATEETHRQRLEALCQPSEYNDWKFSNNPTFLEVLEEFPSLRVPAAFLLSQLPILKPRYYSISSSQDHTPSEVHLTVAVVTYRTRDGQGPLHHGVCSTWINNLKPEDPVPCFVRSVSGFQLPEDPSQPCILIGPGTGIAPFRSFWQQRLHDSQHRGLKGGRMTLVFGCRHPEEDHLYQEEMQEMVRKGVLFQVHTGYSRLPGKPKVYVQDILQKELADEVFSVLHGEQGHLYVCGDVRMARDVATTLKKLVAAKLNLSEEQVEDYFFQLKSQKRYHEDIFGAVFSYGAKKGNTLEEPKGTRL
Outline: (§2)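 Same cytokine-stimulated RIN5F Griess assay (IL-1β 1 ng/mL, IFN-γ 10 ng/mL; nitrite at 550 nm, nitrite calibration). Concentrations were chosen per compound to span 10–90% inhibition, plus one or two outside this range. IC50 was obtained by linear regression of log concentration versus percent inhibition.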

[3] = Chemical stability in DMSO assessed as compound precipitation after several weeks; assay type: physicochemical
[4] = biological target: Nitric oxide synthase, inducible (Rattus norvegicus) (UniProt Q06518); test: as §1; outline: as §2
Sequence of Nitric oxide synthase, inducible (Rattus norvegicus) (Q06518 whole entry): as above

[5] = biological target: Nitric oxide synthase, inducible (Rattus norvegicus) (UniProt Q06518); test: Inhibition of iNOS-mediated NO production in IL-1beta/IFNgamma-stimulated rat […] cells at 39 to 78 uM by Griess reaction
Outline: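 Compounds were added from 62.5 mM DMSO stock at 78 and 39 μM (final 0.5% DMSO). Nitrite in supernatant was measured by Griess reagents, absorbance 550 nm, against a 0–100 μM nitrite standard. Aminoguanidine was the reference on each plate. n = 5–8.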

[6] = Chemical stability in DMSO assessed as compound precipitation after 7 days; assay type: physicochemical; details: 168 h
[7] = biological target: Nitric oxide synthase, inducible (Rattus norvegicus) (UniProt Q06518); test: Ratio of aminoguanidine IC50 to compound IC50 for iNOS-mediated NO production in IL-1beta/IFNgamma-stimulated rat […] cells by Griess reaction

For O=[N+]([O-])c1ccc(C2NC(=S)N3CCCCN23)cc1 (centres undefined), the Activity [1] was “Non-toxic”, the pIC50 [2] was 4.88 and the Stability [3] was “Unstable”.
In the case of Oc1ccccc1C1NC(=S)N2CCCCN12 (centres undefined), the Activity [1] was “Non-toxic”, the pIC50 [2] was 4.15 and the Stability [3] was “Unstable”.
In the case of S=C1NC(Cc2ccccc2)N2CCCCN12 (centres undefined), the Activity [1] was “Non-toxic”, the inhibition [4] was “inactive” and the Stability [3] was “Unstable”.
With COc1ccc(C2NC(=S)N3CCCCN23)cc1 (centres undefined) the Activity [1] was “Non-toxic”, the Stability [3] was “Unstable” and the inhibition [5] was “Active”.
With S=C1NC(c2ccc(Cl)cc2)N2CCCCN12 (centres undefined) the Activity [1] was “Non-toxic”, the pIC50 [2] was 4.24 and the Stability [3] was “Unstable”.
With Oc1ccc(C2NC(=S)N3CCCCN23)cc1 (centres undefined) the Activity [1] was “Non-toxic”, the Stability [3] was “Unstable” and the inhibition [5] was “Active”.
For N=C(N)NN [PIMAGEDINE], the Activity [1] was “Non-toxic” and the pIC50 [2] was 3.88.
With CC1NC(=S)N2CCCCN12 (centres undefined) the Activity [1] was “Non-toxic”, the inhibition [4] was “inactive” and the Stability [3] was “Unstable”.
With S=C1NC(c2cccc(Oc3ccccc3)c2)N2CCCCN12 (centres undefined) the Activity [1] was “Non-toxic”, the pIC50 [2] was 4.40 and the Stability [3] was “Unstable”.
For S=C1NC(c2ccccc2)N2CCCCN12 (centres undefined), the Activity [1] was “Non-toxic”, the Stability [3] was “Unstable” and the inhibition [5] was “Active”.
With S=C1NC(/C=C/c2ccccc2)N2CCCCN12 (centres undefined) the Activity [1] was “Non-toxic”, the Stability [6] was “Unstable” and the pIC50 [2] was 4.52.
In the case of Cc1cccc(C2NC(=S)N3CCCCN23)c1 (centres undefined), the Activity [1] was “Non-toxic”, the Stability [3] was “Unstable” and the inhibition [5] was “Active”.
In the case of CN(C)c1ccc(C2NC(=S)N3CCCCN23)cc1 (centres undefined), the Activity [1] was “Non-toxic”, the pIC50 [2] was 4.00 and the Ratio IC50 [7] was 2. For the same compound, the Stability [3] was “Unstable”.
With Oc1cccc(C2NC(=S)N3CCCCN23)c1 (centres undefined) the Activity [1] was “Non-toxic”, the Stability [3] was “Unstable” and the inhibition [5] was “Active”.
For O=[N+]([O-])c1ccccc1C1NC(=S)N2CCCCN12 (centres undefined), the Activity [1] was “Non-toxic”, the pIC50 [2] was 4.62 and the Stability [3] was “Unstable”.
In the case of Cc1ccc(C2NC(=S)N3CCCCN23)cc1 (centres undefined), the Activity [1] was “Non-toxic”, the pIC50 [2] was 4.27 and the Stability [3] was “Unstable”.
In the case of O=[N+]([O-])c1cccc(C2NC(=S)N3CCCCN23)c1 (centres undefined), the Activity [1] was “Non-toxic”, the pIC50 [2] was 4.79 and the Stability [3] was “Unstable”.
With O=[N+]([O-])c1ccccc1/C=C/C1NC(=S)N2CCCCN12 (centres undefined) the Activity [1] was “Non-toxic”, the Stability [6] was “Unstable” and the pIC50 [2] was 5.01. The Ratio IC50 [7] was 10.
In the case of Cc1ccccc1C1NC(=S)N2CCCCN12 (centres undefined), the Activity [1] was “Non-toxic”, the pIC50 [2] was 4.22 and the Stability [3] was “Unstable”.
For S=C1NC(c2ccccc2Cl)N2CCCCN12 (centres undefined), the Activity [1] was “Non-toxic”, the pIC50 [2] was 4.20 and the Stability [3] was “Unstable”.
With S=C1NC(c2cccc(Cl)c2)N2CCCCN12 (centres undefined) the Activity [1] was “Non-toxic”, the Stability [3] was “Unstable” and the inhibition [5] was “Active”.
